From ChEMBL document CHEMBL2385077, “Synthesis, local anaesthetic and antiarrhythmic activities of N-alkyl derivatives of proline anilides” (Eur J Med Chem, 2013) come the findings set out here.

Molecules are shown by their SMILES. Activity calls are given as the source filed them. A value given as a limit tells only on which side of the number the result lay.

The test system of series [1] is Mus musculus. Put plainly: Antiarrhythmic index, ratio of LD50 for Swiss albino mouse to ED50 for calcium chloride-induced Swiss albino mouse. The series is classed as functional, Heart. The procedure, abridged:
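ED50 taken as mean effective dose preventing arrhythmia-associated death, reported only when below ½ LD50. LD50 from acute i.v. toxicity in mice. Index computed as LD50/ED50.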

Series [2] concerns Mus musculus. The series is described as follows: Antiarrhythmic activity in iv dosed Swiss albino mouse assessed as inhibition of calcium chloride-induced cardiac arrhythmia after 15 mins. To be noted: Heart, 0.25 h. The series is classed as functional. The procedure, abridged: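 Swiss albino mice received compound i.v. at doses up to ½ LD50 (acute i.v. toxicity measured beforehand). Fifteen minutes later arrhythmia was provoked by i.v. calcium chloride (3%, 280 mg/kg). ED50 was taken as the mean effective dose preventing arrhythmia-associated mortality, and was determined only when below ½ LD50.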

Series [3] can be described thus: Toxicity in iv dosed Swiss albino mouse after 72 hrs. The settings on record: in vivo. Type of series: organism-based. The procedure, abridged: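 Albino Swiss mice of both sexes, 18-22 g, received aqueous solutions via tail vein at increasing doses. Mortality and behavioural changes followed for 72 h. LD50 reported in mg/kg with range in parentheses.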
For a further series, the system named is Oryctolagus cuniculus. The series is described as follows: Surface anesthetic effect in New Zealand white rabbit assessed as time duration. The series is classed as functional. The procedure, abridged:
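Rabbit corneal reflex test: 1% aqueous solution (0.25 ml) instilled into the conjunctival sac over 30 sec. Cornea touched with a pointer (up to 100 per series) at 8, 10, 12 and 15 min, then every 5 min. Six animals per compound; mean ± SEM.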

The subject of series [4] is Rattus norvegicus. Put plainly: Anesthetic effect in Wistar rat assessed as duration of blockage of muscle contraction by infiltration local anaesthetic activity assay. Type of series: functional, Muscle tissue. The procedure, abridged: (§1)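 Shaved lumbar back skin of Wistar rats; electrical stimulation threshold for surface muscle contraction found first (rectangular pulses, 0.36 to 14.0 V, 0.3 ms, 50 Hz). 0.5% compound in saline given as 0.2 ml intradermal plus 0.2 ml subcutaneous. Threshold re-measured at 3 and 5 min, then every 5 min until back to baseline. Depth is % threshold change from initial; >2-fold rise = 100% anaesthesia. Six rats per compound.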

Series [5] deals with Rattus norvegicus. Put plainly: Anesthetic effect in Wistar rat assessed as time taken for blockage of muscle contraction by infiltration local anaesthetic activity assay. The series is classed as functional, Muscle tissue. The procedure, abridged:
as §1

Series [6] relates to Rattus norvegicus. Put plainly: Anesthetic effect in Wistar rat assessed as duration of complete blockage of muscle contraction by infiltration local anaesthetic activity assay. The series is classed as functional, Muscle tissue. The procedure, abridged: as §1
In series [7] the test system is Rattus norvegicus. The series is described as follows: Anesthetic effect in Wistar rat assessed as increase in threshold value by infiltration local anaesthetic activity assay relative to control. The series is classed as functional. The procedure, abridged:
as §1

Series [8] concerns Rattus norvegicus. Put plainly: Anesthetic effect in Wistar rat assessed as increase in depth of anesthesia after 35 mins by infiltration local anaesthetic activity assay relative to control. The series is classed as functional, organism-based. The procedure, abridged:
as §1

As for `Cc1ccccc1NC(=O)[C@@H]1CCCN1Cc1ccccc1.Cl`, the “Ratio LD50/ED50” value in the series with Mus musculus [1] amounted to 3.3. Moreover, in the series with Mus musculus [2], the ED50 was found to be 10.9 mg/kg. Also, the LD50 at 72 h in series [3] stood at 35.5 mg/kg.

Regarding `Cc1ccccc1NC(=O)[C@@H]1CCCN1C.Cl`, the ED50 with Mus musculus [2] is more than 16.3 mg/kg. In series [3], this compound came in with an LD50 at 72 h of 32.5 mg/kg.

Consider `CCCCN1CCCC1C(=O)Nc1ccccc1C(F)(F)F.Cl` (mixture of isomers), for which the “Ratio LD50/ED50” value in the series on Mus musculus [1] came to 6.1. For the same compound, in the series with Mus musculus [2], the ED50 was found to be 5.8 mg/kg. In addition, the LD50 at 72 h in [3] turned out to be 35.5 mg/kg. Besides, the Time with Oryctolagus cuniculus was determined as 20.4 min.

Turning to `CCCCN1CCCC1C(=O)Nc1ccccc1CC.Cl` (mixture of isomers), in the series on Mus musculus [1], the “Ratio LD50/ED50” value amounted to 4.2. In addition, the ED50 with Mus musculus [2] was determined as 7.1 mg/kg. In addition, the LD50 at 72 h in [3] worked out at 30 mg/kg. Further, in the series on Oryctolagus cuniculus, the Time is 12.7 min.

On to `CCCCN1CCCC1C(=O)Nc1ccccc1I.Cl` (mixture of isomers), for which the “Ratio LD50/ED50” value in the series on Mus musculus [1] came to 5.6. For the same compound, the ED50 in the series on Mus musculus [2] turned out to be 7.3 mg/kg. In series [3], the 50% lethal dose (LD50) at 72 h was 41 mg/kg. Moreover, the Time in the series with Oryctolagus cuniculus was found to be 20.3 min.

Regarding `CCCCN1CCCC1C(=O)Nc1ccc(Cl)cc1Cl.Cl` (mixture of isomers), in the series with Mus musculus [2], the ED50 is more than 16.3 mg/kg. This compound also showed an LD50 at 72 h in series [3] of 32.5 mg/kg.

`CCCCN1CCCC1C(=O)Nc1ccc(Br)cc1Br.Cl` (mixture of isomers): the “Ratio LD50/ED50” value in the series with Mus musculus [1] stood at 3.5. Besides, the ED50 in the series with Mus musculus [2] was found to be 69 mg/kg. Further, the LD50 at 72 h in series [3] came out at 239 mg/kg.

Consider `CCCCCN1CCCC1C(=O)Nc1ccccc1C.Cl` (mixture of isomers), for which the “Ratio LD50/ED50” value in the series on Mus musculus [1] is given as 5.9. Also, in the series on Mus musculus [2], the ED50 was 5.5 mg/kg. For the same compound, in [3], the median lethal dose (LD50) at 72 h is 32.5 mg/kg. The Time in the series with Oryctolagus cuniculus was 59.8 min.

Take `CCCCCCN1CCCC1C(=O)Nc1ccccc1C.Cl` (mixture of isomers): the Time in the series with Rattus norvegicus [4] came to 115 min; in the series with Rattus norvegicus [5] it was 1 min; with Oryctolagus cuniculus, 75.7 min. Also, in the series with Mus musculus [1], the “Ratio LD50/ED50” value is on record as 6.3. Also, in the series on Mus musculus [2], the ED50 was found to be 5.6 mg/kg. For the same compound, the LD50 at 72 h in series [3] was 35.5 mg/kg.

In the case of `Cc1ccccc1NC(=O)C1CCCN1C1CCCCC1.Cl` (mixture of isomers), in the series on Mus musculus [2], the ED50 was more than 6.5 mg/kg. Besides, the LD50 at 72 h in [3] amounted to 12.9 mg/kg. Also, the Time in the series on Oryctolagus cuniculus is reported as 46.5 min.

Turning to `Cc1ccc(NC(=O)C2CCCN2C2CCCCC2)c(C)c1.Cl` (mixture of isomers), the results for the Time with Rattus norvegicus [4], with Rattus norvegicus [5] and in the series with Oryctolagus cuniculus were 126.3 min, 1 min and 73.2 min, respectively. In addition, the “Ratio LD50/ED50” value with Mus musculus [1] is listed as 7.3. In the series on Mus musculus [2], the 50% effective dose (ED50) is 8.9 mg/kg. Besides, the LD50 at 72 h in series [3] was determined as 65 mg/kg.

As to `Cl.O=C(Nc1ccccc1Cl)C1CCCN1C1CCCCC1` (mixture of isomers), the “Ratio LD50/ED50” value in the series with Mus musculus [1] amounted to 6.9. For the same compound, the ED50 in the series on Mus musculus [2] was determined as 13.7 mg/kg. Further, the LD50 at 72 h in series [3] was determined as 95 mg/kg. Besides, the Time with Oryctolagus cuniculus is on record as 41.3 min.

On to `CCN1CCCC1C(=O)Nc1ccccc1C.Cl` (mixture of isomers), for which, in the series on Mus musculus [2], the ED50 is more than 18.4 mg/kg. The compound further displayed an LD50 at 72 h in series [3] of 36.8 mg/kg.

As to `CCCCN1CCCC1C(=O)Nc1ccccc1C.Cl` (mixture of isomers), the “Ratio LD50/ED50” value with Mus musculus [1] was 3. In addition, the ED50 in the series on Mus musculus [2] turned out to be 5.4 mg/kg. The compound also gave an LD50 at 72 h in series [3] of 16.3 mg/kg. For the same compound, the Time is 12.5 min in the series with Rattus norvegicus [6], 1 min with Rattus norvegicus [5] and 49.4 min in the series with Oryctolagus cuniculus.

On to `CCCCN1CCCC1C(=O)Nc1c(C)cccc1C.Cl` (mixture of isomers), for which the ED50 in the series with Mus musculus [2] was more than 4.6 mg/kg. In series [3], this compound returned an LD50 at 72 h of 9.2 mg/kg. The Activity in the series with Rattus norvegicus [7] was determined as 90%. Moreover, the Time was 20 min with Rattus norvegicus [6], 1 min in the series on Rattus norvegicus [5] and 57.5 min in the series with Oryctolagus cuniculus.

Consider `CCCCN1CCCC1C(=O)Nc1ccc(C)cc1C.Cl` (mixture of isomers), for which the ED50 with Mus musculus [2] is more than 30 mg/kg. The compound further came in with an LD50 at 72 h in series [3] of 60 mg/kg. In the series with Oryctolagus cuniculus, the Time worked out at 59 min.

For `CCCCN1CCCC1C(=O)Nc1ccccc1C` (racemic), in the series with Rattus norvegicus [8], the outcome was inactive.

`CCCCN1CCCCC1C(=O)Nc1c(C)cccc1C` (stereo not drawn) [BUPIVACAINE]: the Time in the series with Rattus norvegicus [4] is 155 min; with Rattus norvegicus [6], 102.5 min; with Rattus norvegicus [5] it was 1 min; in the series with Oryctolagus cuniculus, 94 min. Moreover, the “Ratio LD50/ED50” value in the series on Mus musculus [1] amounted to 2.5. The ED50 in the series on Mus musculus [2] was 3.5 mg/kg. The same compound had an LD50 at 72 h in series [3] of 8.9 mg/kg.

Take `Cc1cc(C)c(NC(=O)C2CCCN2C2CCCCC2)c(C)c1.Cl` (stereo not drawn) [CYCLOMECAINE]: in the series with Mus musculus [1], the “Ratio LD50/ED50” value was found to be 5.2. Moreover, the ED50 with Mus musculus [2] was 2.9 mg/kg. The compound further displayed an LD50 at 72 h in series [3] of 15 mg/kg. For the same compound, the Time in the series with Oryctolagus cuniculus was found to be 124.5 min.

Consider `CCN(CC)CC(=O)Nc1c(C)cccc1C` [LIDOCAINE], for which the ED50 with Mus musculus [2] came out at 7.7 mg/kg. Further, the Time in the series with Oryctolagus cuniculus is recorded as 37.8 min.

Take `CCCN1CCCC[C@H]1C(=O)Nc1c(C)cccc1C` [ROPIVACAINE]: the Time in the series with Rattus norvegicus [4] was 80 min; in the series with Rattus norvegicus [6], 58.8 min; with Rattus norvegicus [5] it was 1 min; in the series with Oryctolagus cuniculus, 58.4 min. Besides, the “Ratio LD50/ED50” value in the series on Mus musculus [1] was 3.8. Also, in the series with Mus musculus [2], the ED50 amounted to 3.7 mg/kg. The same compound had an LD50 at 72 h in series [3] of 14.1 mg/kg.
